Published values pooled from the literature.
Each line is one published result; the experiments were not run side by side.
RET V804M: Proto-oncogene tyrosine-protein kinase receptor Ret (RET, Homo sapiens, UniProt P07949, V804M)
RET V804L: Proto-oncogene tyrosine-protein kinase receptor Ret (RET, Homo sapiens, UniProt P07949, V804L)
RET M918T: Proto-oncogene tyrosine-protein kinase receptor Ret (RET, Homo sapiens, UniProt P07949, M918T)
RET: Proto-oncogene tyrosine-protein kinase receptor Ret (RET, Homo sapiens, UniProt P07949)

Compound	target	read-out	method	concentration	remaining binding
O=C(c1ccc(Nc2ncc(Cl)c(-c3cc4ccccc4s3)n2)cc1)N1CCC(N2CCCC2)CC1	RET V804M	binding	competition with immobilised ligand	1 µM	37%
O=C(NCC1CCOCC1)c1n[nH]cc1NC(=O)c1c(F)cccc1F	RET V804L	binding	competition with immobilised ligand	1 µM	100%
O=C(c1ccc(Nc2nccc(-c3cc4ccccc4s3)n2)cc1)N1CCC(N2CCCC2)CC1	RET V804L	binding	competition with immobilised ligand	1 µM	80%
C[C@H]1CCN(c2nccc(-c3cnn4ncccc34)n2)C1	RET M918T	binding		1 µM	100%
CN1CCN(c2ccc(Nc3nccc(-c4ccccc4)n3)cc2C(F)(F)F)CC1	RET V804M	binding		10 µM	48%
CC(C)CC(=O)N1CCc2nc(-c3ccc(Br)cc3)nc(N(C)Cc3ccccc3)c2C1	RET	cell-free assay	competition with immobilised ligand	0.1 µM	68%
c1cncc(-c2cccc(Nc3nccc(NC4CCCCC4)n3)c2)c1	RET M918T	binding	competition with immobilised ligand	10 µM	2.1%
N[C@@H]1CCN(c2nccc(-c3cnn4ncccc34)n2)C1	RET V804L	binding		1 µM	94%
O=C(O)c1cc(-c2ccc(C3CCNCC3)cc2)c2ccc(-c3ccc(C(F)(F)F)cc3)cc2c1	RET V804M	cell-free assay	competition with immobilised ligand	1 µM	100%
CN(c1nccc(-c2cnn3ncccc23)n1)C1CC1	RET V804M	binding		1 µM	100%
COc1ncc2cc3ccccc3nc2c1C#N	RET	cell-free assay	competition with immobilised ligand	5 µM	96%
COc1cnc(Nc2cccc(S(N)(=O)=O)c2)nc1N1CCN(c2ccccc2)C(=O)C1	RET M918T	binding	competition with immobilised ligand	1 µM	100%
C[C@@H](c1ccc(-n2cnc3c(N)ncnc32)cc1)N1CCc2nn(C)c(Cc3ccccc3)c2C1=O	RET M918T	binding	competition with immobilised ligand	0.1 µM	98%
COc1cc(-c2cn(C3CCc4c(F)cccc4N(CC(F)(F)F)C3=O)nn2)ccc1-n1cnc(C)c1 (centres unmarked)	RET V804M	cell-free assay	competition with immobilised ligand	1 µM	88%
CN(C)c1nccc(-c2cnn3ncccc23)n1	RET	binding		1 µM	91%
CN(C)CC#Cc1ccc(OCCCc2sc(N3CCc4cccc(C(=O)Nc5nc6ccccc6s5)c4C3)nc2C(=O)O)c(F)c1	RET	cell-free assay	competition with immobilised ligand	1 µM	100%
CN(C)c1ncc(F)c(-c2cnn3ncccc23)n1	RET V804L	binding		1 µM	91%
O=C(NCc1ncc(C(F)(F)F)cc1Cl)c1ccc2c(c1)C1(CCS(=O)(=O)CC1)[C@@H](C1CC1)N2S(=O)(=O)c1ccc(F)cc1	RET V804M	cell-free assay	competition with immobilised ligand	1 µM	100%
F[C@@H]1CCN(c2nccc(-c3cnn4ncccc34)n2)C1	RET V804M	binding		1 µM	72%
N#CC1(c2ccccn2)CCN(Cc2cc(C(=O)N3CCCC3)c(=O)n3ccccc23)CC1	RET M918T	cell-free assay	competition with immobilised ligand	1 µM	88%
O=C(NCCCN1CCOCC1)c1ccc(Nc2nccc(-c3cc4ccccc4s3)n2)cc1	RET M918T	binding	competition with immobilised ligand	1 µM	93%
O=C(N[C@H]1CCCCC/C=C\C2C[C@@]2(C(=O)O)NC(=O)[C@@H]2C[C@@H](Oc3ccncc3)CN2C1=O)OC1CCCC1 (some centres unmarked)	RET V804M	binding	competition with immobilised ligand	1 µM	100%
CC(C)(C)c1ccc(-c2nc(CBr)nn2-c2cccc(O)c2)cc1	RET	cell-free assay	competition with immobilised ligand	10 µM	93%
